Data published in ChEMBL document CHEMBL3232816, “Substituted E-3-(3-indolylmethylene)1,3-dihydroindol-2-ones with antiproliferative activity. Study of the effects on HL-60 leukemia cells” (2014).
The source made the active and inactive calls. The calls are words filed in the database; no cut-off is given here.

Experiments:
[1] = Cytotoxicity against human ovarian cancer cells after 48 hrs; assay type: functional; settings: Cancer cell lines
Method in brief: (§1)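 NCI 60-line panel. Compounds were dissolved in DMSO and tested at five 10-fold dilutions, the highest 10^-4 M (10^-3 M where footnoted), over 48 h of incubation. The readouts were GI50, TGI and LC50 in μM, with the panel mean also given. Only compounds passing a 10^-5 M single-dose prescreen were tested; some were repeated and averaged over two experiments.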

HL-60 [2] = experiment: Cell cycle arrest in human HL60 cells assessed as accumulation at G0-G1 phase at 1 uM after 24 hrs by propidium iodide staining-based flow cytometric analysis (reference value: 32.4%); assay type: functional
[3] = Cytotoxicity against human breast cancer cells after 48 hrs; assay type: functional; settings: Cancer cell lines; for CC50: read-out: LC50 (the source's name); method in brief: as §1
[4] = Cytotoxicity against human colon cancer cells after 48 hrs; assay type: functional; settings: Cancer cell lines; for CC50: read-out: LC50 (the source's name); method in brief: as §1
HL-60 [5] = experiment: Induction of apoptosis in human HL60 cells assessed as increase in intracellular free Ca2+ level at 1 uM after 24 hrs by INDO-1/AM probe-based fluorometric analysis; assay type: functional, cell-based
Method in brief: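 They were stained with 5 μM INDO-1/AM, excited at 346 nm, and emission read at 405/485 nm. Rmin came from 5 mM EDTA/EGTA plus 5 μM digitonin, Rmax from 10 mM CaCl2. Free Ca2+ was calculated with Kd […]. Means ± s.e.m., n=3.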

HL-60 [6] = experiment: Induction of apoptosis in human HL60 cells assessed as increase in oxidative stress at 1 uM after 24 hrs by DCFDA staining; assay type: functional, cell-based
Method in brief: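 Intracellular peroxides in HL-60 cells treated 24 h with 1 μM compound or DMSO. Cells were loaded with 5 μM DCF-DA for 30 min at 37 °C, then DCF fluorescence was acquired by flow cytometry with logarithmic amplification. Means ± s.e.m., n=3.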

HL-60 [7] = experiment: Effect on autophagy in human HL60 cells by LC3 protein processing assay; assay type: functional, cell-based
[8] = Cytotoxicity against human NSCLC cells after 48 hrs; assay type: functional; method in brief: as §1
HL-60 [9] = experiment: Effect on autophagy in human HL60 cells by acridine orange staining; assay type: functional, cell-based
[10] = Cytotoxicity against human melanoma cells after 48 hrs; assay type: functional; settings: Melanoma cell; method in brief: as §1
HL-60 [11] = experiment: Cytotoxicity against human HL60 cells assessed as growth inhibition at 1 uM measured up to 48 hrs; assay type: functional, cell-based
Method in brief: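 HL-60 cells, RPMI 1640 with 10% fetal calf serum and 2 mM glutamine, 37 °C, 5% CO2. Cells received 1 μM compound diluted from a 10 mmol/L DMSO stock; controls got equal DMSO. Viable cells were counted daily to follow total cell number. Means ± s.e.m. of three determinations.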

[12] = Cytotoxicity against human prostate cancer cells after 48 hrs; assay type: functional; settings: Cancer cell lines; for CC50: read-out: LC50 (the source's name); method in brief: as §1
HL-60 [13] = experiment: Induction of apoptosis in human HL60 cells assessed as increase in caspase proteolytic activity using DEVD as substrate at 1 uM after 24 hrs by fluorometric analysis; assay type: functional, cell-based
Method in brief: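 After 24 h exposure of HL-60 cells to 1 μM compound or DMSO vehicle, DEVD-hydrolysing caspase (DEVDase) activity was measured fluorometrically in cell extracts. Means ± s.e.m. of three determinations.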

[14] = Cytotoxicity against human CNS cancer cells after 48 hrs; assay type: functional; settings: Cancer cell lines; for CC50: read-out: LC50 (the source's name); method in brief: as §1
HL-60 [15] = experiment: Cell cycle arrest in human HL60 cells assessed as accumulation at G2-M phase at 1 uM after 24 hrs by propidium iodide staining-based flow cytometric analysis (reference value: 10.7%); assay type: functional
[16] = Cytotoxicity against human leukemia cells after 48 hrs; assay type: functional; settings: for GI50 / TGI: Leukemia cell; method in brief: as §1
[17] = Cytotoxicity against human renal cancer cells after 48 hrs; assay type: functional; settings: Cancer cell lines; method in brief: as §1
HL-60 [18] = experiment: Induction of apoptosis in human HL60 cells assessed as increase in intracellular free Mg2+ level at 1 uM after 24 hrs by Mag-Fura2 probe-based fluorometric analysis; assay type: functional, cell-based
Method in brief: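 They were loaded with 5 μM Mag-Fura2 for 60 min at 37 °C in the dark, washed, and held 45 min at room temperature. Emission at 510 nm was read with excitation at 335/370 nm. Rmin came from 5 mM EDTA/EGTA then 0.1% Triton X-100, Rmax from MgSO4. Free Mg2+ was calculated with Kd 2.1 mM, in triplicate.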

HL-60 [19] = experiment: Cell cycle arrest in human HL60 cells assessed as accumulation at S phase at 1 uM after 24 hrs by propidium iodide staining-based flow cytometric analysis (reference value: 56.9%); assay type: functional
HL-60 [20] = experiment: Induction of apoptosis in human HL60 cells assessed as early apoptotic cells at 1 uM after 24 hrs by annexin V-FLUOS staining-based flow cytometric analysis (reference value: 4%); assay type: functional

`COc1ccc(CCn2c(Cl)c(/C=C3/C(=O)Nc4ccccc43)c3ccccc32)cc1` gave a GI50 [1] of 0.34 µM, an LC50 [1] of 69.2 µM and a TGI [1] of 13.5 µM. It also gave an Activity (HL-60 [2]) of 16.7%, a GI50 [3] of 0.32 µM and a TGI [3] of 6.31 µM. The GI50 [4] was 0.28 µM, the TGI [4] was 1.82 µM and the CC50 [4] was 52.5 µM. For the same molecule, the Activity (HL-60 [5]) was “Active”, the Activity (HL-60 [6]) was “Active” and the Activity (HL-60 [7]) was “Active”. The GI50 [8] was 0.43 µM, the LC50 [8] was 74.1 µM and the TGI [8] was 15.1 µM. For the same molecule, the Activity (HL-60 [9]) was “Active”, the GI50 [10] was 0.46 µM and the LC50 [10] was 63.1 µM. For the same molecule, the TGI [10] was 9.12 µM, the “growth inhibition (GI)” value (HL-60 [11]) was “Active” and the GI50 [12] was 0.35 µM. For the same molecule, the TGI [12] was 19.5 µM, the CC50 [12] was 55 µM and the Activity (HL-60 [13]) was “Active”. For the same molecule, the GI50 [14] was 0.34 µM, the TGI [14] was 8.32 µM and the CC50 [14] was 58.9 µM. For the same molecule, the Activity (HL-60 [15]) was 69.3%, the GI50 [16] was 0.35 µM and the TGI [16] was 15.5 µM. The GI50 [17] was 0.48 µM, the LC50 [17] was 72.4 µM and the TGI [17] was 18.6 µM. For the same molecule, the Activity (HL-60 [18]) was “Active”, the Activity (HL-60 [19]) was 14% and the Activity (HL-60 [20]) was 50%.

For `COc1c(/C=C2/C(=O)Nc3ccc(Cl)cc32)c2ccccc2n1-c1ccccc1`, the GI50 [1] was 8.51 µM, the LC50 [1] was 66.1 µM and the TGI [1] was 24 µM. For the same molecule, the GI50 [3] was 4.27 µM, the TGI [3] was 13.8 µM and the CC50 [3] was 52.5 µM. For the same molecule, the GI50 [4] was 6.31 µM, the TGI [4] was 25.7 µM and the CC50 [4] was 60.3 µM. For the same molecule, the GI50 [8] was 9.55 µM, the LC50 [8] was 57.5 µM and the TGI [8] was 24.6 µM. It also gave a GI50 [10] of 5.62 µM, an LC50 [10] of 51.3 µM and a TGI [10] of 18.2 µM. It also gave a GI50 [12] of 9.33 µM, a TGI [12] of 24 µM and a CC50 [12] of 60.3 µM. It also gave a GI50 [14] of 5.25 µM, a TGI [14] of 19.1 µM and a CC50 [14] of 52.5 µM. It also gave an LC50 (concentration giving 50% net cell kill) [16] of 58.9 µM, a GI50 [16] of 2.34 µM and a TGI [16] of 8.91 µM. The GI50 [17] was 8.51 µM, the LC50 [17] was 51.3 µM and the TGI [17] was 21.9 µM.

`COc1cc2c(cc1C)NC(=O)/C2=C/c1c(Cl)n(Cc2cc(OC)c(OC)c(OC)c2)c2cc(C)c(OC)cc12` showed a GI50 [1] of 30.9 µM, a GI50 [3] of 10 µM and a GI50 [4] of 16.6 µM. It also gave a GI50 [8] of 11 µM, a TGI [8] of 66.1 µM and a GI50 [10] of 25.1 µM. For the same molecule, the GI50 [12] was 5.5 µM, the TGI [12] was 87.1 µM and the GI50 [14] was 49 µM. For the same molecule, the GI50 [16] was 3.24 µM, the TGI [16] was 42.7 µM and the GI50 [17] was 38.9 µM.

With `COc1ccc2c(c1)/C(=C\c1c(Cl)n(Cc3cc(OC)c(OC)c(OC)c3)c3cc(C)c(OC)cc13)C(=O)N2` the GI50 [1] was 33.1 µM, the GI50 [3] was 10.2 µM and the TGI [3] was 57.5 µM. The GI50 [4] was 11 µM, the TGI [4] was 85.1 µM and the GI50 [8] was 20.4 µM. It also gave a TGI [8] of 97.7 µM, a GI50 [10] of 14.8 µM and a TGI [10] of 75.9 µM. The GI50 [12] was 14.5 µM, the TGI [12] was 95.5 µM and the GI50 [14] was 16.2 µM. It also gave a TGI [14] of 75.9 µM, a GI50 [16] of 6.17 µM and a TGI [16] of 77.6 µM. It also gave a GI50 [17] of 29.5 µM.

Molecule `COc1ccc(OC)c2c1NC(=O)/C2=C/c1c(Cl)[nH]c2ccccc12` has a GI50 [1] of 2.51 µM, an LC50 [1] of 41.7 µM and a TGI [1] of 15.1 µM. It also gave a GI50 [3] of 1.62 µM, a TGI [3] of 12.6 µM and a CC50 [3] of 64.6 µM. For the same molecule, the GI50 [4] was 2.24 µM, the TGI [4] was 8.91 µM and the CC50 [4] was 33.9 µM. It also gave a GI50 [8] of 3.55 µM, an LC50 [8] of 74.1 µM and a TGI [8] of 22.4 µM. For the same molecule, the GI50 [10] was 3.39 µM, the LC50 [10] was 46.8 µM and the TGI [10] was 16.2 µM. The GI50 [12] was 3.47 µM, the TGI [12] was 19.9 µM and the CC50 [12] was 51.3 µM. The GI50 [14] was 2.75 µM, the TGI [14] was 13.5 µM and the CC50 [14] was 44.7 µM. The GI50 [16] was 1.51 µM, the TGI [16] was 56.2 µM and the GI50 [17] was 3.39 µM. For the same molecule, the LC50 [17] was 53.7 µM and the TGI [17] was 16.2 µM.

`O=C1Nc2ccccc2/C1=C\c1c(Cl)n(CCCc2ccccc2)c2ccccc12` gave a GI50 [1] of 12 µM, a TGI [1] of 72.4 µM and a GI50 [3] of 10 µM. It also gave a TGI [3] of 72.4 µM, a GI50 [4] of 12 µM and a TGI [4] of 60.3 µM. It also gave a GI50 [8] of 14.1 µM, a TGI [8] of 72.4 µM and a GI50 [10] of 13.8 µM. The TGI [10] was 67.6 µM, the GI50 [12] was 19.1 µM and the GI50 [14] was 16.6 µM. For the same molecule, the TGI [14] was 75.9 µM, the GI50 [16] was 8.91 µM and the TGI [16] was 50.1 µM. For the same molecule, the GI50 [17] was 13.8 µM and the TGI [17] was 67.6 µM.

With `COc1cc2c(/C=C3/C(=O)Nc4ccc(Cl)cc43)c(Cl)n(Cc3cc(OC)c(OC)c(OC)c3)c2cc1C` the GI50 [1] was 3.72 µM, the LC50 [1] was 39.8 µM and the TGI [1] was 13.8 µM. It also gave a GI50 [3] of 2.09 µM, a TGI [3] of 5.5 µM and a CC50 [3] of 22.4 µM. For the same molecule, the GI50 [4] was 2.19 µM, the TGI [4] was 5.62 µM and the CC50 [4] was 29.5 µM. For the same molecule, the GI50 [8] was 2.29 µM, the LC50 [8] was 16.2 µM and the TGI [8] was 5.89 µM. The GI50 [10] was 2.29 µM, the LC50 [10] was 17.8 µM and the TGI [10] was 5.75 µM. For the same molecule, the GI50 [12] was 1.78 µM, the TGI [12] was 3.89 µM and the CC50 [12] was 8.91 µM. The GI50 [14] was 2.34 µM, the TGI [14] was 6.03 µM and the CC50 [14] was 23.4 µM. The LC50 (concentration giving 50% net cell kill) [16] was 15.8 µM, the GI50 [16] was 1.86 µM and the TGI [16] was 4.79 µM. It also gave a GI50 [17] of 2.95 µM, an LC50 [17] of 18.6 µM and a TGI [17] of 7.24 µM.
